Data taken from ChEMBL document CHEMBL1828615, “Synthesis of a series of 3,4-methanoarginines as side-chain conformationally restricted analogues of arginine” (Bioorg Med Chem, 2011).

Experiments:
[1] = target: Nitric oxide synthase 1 (Rattus norvegicus) (UniProt P29476); experiment: Inhibition of rat nNOS assessed as nitric oxide-mediated oxidation of haemoglobin-A0 at 300 uM using L-arginine by haemoglobin capture assay
How it was run: (§1)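 For eNOS (bovine) and nNOS (rat), inhibition was tested as the effect of compound on L-arginine turnover, by hemoglobin capture at 30 °C. Buffer was 100 mM HEPES (pH 7.5) with 1.0 mM CaCl₂, 600 unit/mL calmodulin, NADPH, 0.125 mg/mL ferrous hemoglobin-A₀ and H₄B. Reactions were started with enzyme, and hemoglobin-A₀ oxidation was read at 401 nm.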

[2] = target: T1, Nitric oxide synthase, inducible (Mus musculus) (UniProt P29477); experiment: Inhibition of mouse iNOS assessed as nitric oxide-mediated oxidation of haemoglobin-A0 at 300 uM using L-arginine by haemoglobin capture assay
T1 sequence (whole entry): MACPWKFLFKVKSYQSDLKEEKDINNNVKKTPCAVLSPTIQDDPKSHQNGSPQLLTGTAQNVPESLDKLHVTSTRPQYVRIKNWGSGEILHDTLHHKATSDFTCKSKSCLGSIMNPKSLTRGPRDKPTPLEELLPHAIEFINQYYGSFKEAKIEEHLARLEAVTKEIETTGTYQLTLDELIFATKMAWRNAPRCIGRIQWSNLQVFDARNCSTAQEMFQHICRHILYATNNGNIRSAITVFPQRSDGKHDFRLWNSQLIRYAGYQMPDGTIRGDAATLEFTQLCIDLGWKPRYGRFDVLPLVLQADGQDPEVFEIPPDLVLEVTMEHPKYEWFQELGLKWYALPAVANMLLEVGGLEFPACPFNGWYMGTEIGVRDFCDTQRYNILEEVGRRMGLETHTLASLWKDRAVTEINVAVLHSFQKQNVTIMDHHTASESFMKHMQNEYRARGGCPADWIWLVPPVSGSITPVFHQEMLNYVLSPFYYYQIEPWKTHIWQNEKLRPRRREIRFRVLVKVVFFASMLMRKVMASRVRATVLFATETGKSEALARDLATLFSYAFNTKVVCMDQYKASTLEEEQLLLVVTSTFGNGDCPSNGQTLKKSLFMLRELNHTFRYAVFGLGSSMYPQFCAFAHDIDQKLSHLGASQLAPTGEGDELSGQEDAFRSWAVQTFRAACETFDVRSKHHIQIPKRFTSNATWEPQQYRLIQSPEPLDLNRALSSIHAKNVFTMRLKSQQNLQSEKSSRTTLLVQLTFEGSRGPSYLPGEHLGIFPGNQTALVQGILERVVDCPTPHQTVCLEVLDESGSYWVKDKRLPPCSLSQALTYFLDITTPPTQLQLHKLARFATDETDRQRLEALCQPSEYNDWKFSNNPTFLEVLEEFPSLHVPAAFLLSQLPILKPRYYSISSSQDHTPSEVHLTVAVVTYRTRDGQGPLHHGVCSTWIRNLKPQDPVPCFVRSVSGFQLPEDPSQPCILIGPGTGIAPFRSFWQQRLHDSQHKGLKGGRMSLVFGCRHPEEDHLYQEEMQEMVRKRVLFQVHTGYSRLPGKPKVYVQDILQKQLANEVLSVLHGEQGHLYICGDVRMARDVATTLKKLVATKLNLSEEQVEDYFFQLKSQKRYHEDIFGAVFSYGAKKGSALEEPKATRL
How it was run: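 Murine iNOS inhibition was measured against L-arginine as substrate in a hemoglobin capture assay at 30 °C, without calcium or calmodulin. The mix held NADPH, 0.125 mg/mL ferrous hemoglobin-A₀ and H₄B in 100 mM HEPES (pH 7.5). Enzyme addition initiated the reaction, and NO-mediated oxidation was monitored at 401 nm.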

[3] = target: T2, Nitric oxide synthase 3 (Bos taurus) (UniProt P29473); experiment: Inhibition of bovine eNOS assessed as nitric oxide-mediated oxidation of haemoglobin-A0 at 300 uM using L-arginine by haemoglobin capture assay; how it was run: as §1
T2 sequence (whole entry): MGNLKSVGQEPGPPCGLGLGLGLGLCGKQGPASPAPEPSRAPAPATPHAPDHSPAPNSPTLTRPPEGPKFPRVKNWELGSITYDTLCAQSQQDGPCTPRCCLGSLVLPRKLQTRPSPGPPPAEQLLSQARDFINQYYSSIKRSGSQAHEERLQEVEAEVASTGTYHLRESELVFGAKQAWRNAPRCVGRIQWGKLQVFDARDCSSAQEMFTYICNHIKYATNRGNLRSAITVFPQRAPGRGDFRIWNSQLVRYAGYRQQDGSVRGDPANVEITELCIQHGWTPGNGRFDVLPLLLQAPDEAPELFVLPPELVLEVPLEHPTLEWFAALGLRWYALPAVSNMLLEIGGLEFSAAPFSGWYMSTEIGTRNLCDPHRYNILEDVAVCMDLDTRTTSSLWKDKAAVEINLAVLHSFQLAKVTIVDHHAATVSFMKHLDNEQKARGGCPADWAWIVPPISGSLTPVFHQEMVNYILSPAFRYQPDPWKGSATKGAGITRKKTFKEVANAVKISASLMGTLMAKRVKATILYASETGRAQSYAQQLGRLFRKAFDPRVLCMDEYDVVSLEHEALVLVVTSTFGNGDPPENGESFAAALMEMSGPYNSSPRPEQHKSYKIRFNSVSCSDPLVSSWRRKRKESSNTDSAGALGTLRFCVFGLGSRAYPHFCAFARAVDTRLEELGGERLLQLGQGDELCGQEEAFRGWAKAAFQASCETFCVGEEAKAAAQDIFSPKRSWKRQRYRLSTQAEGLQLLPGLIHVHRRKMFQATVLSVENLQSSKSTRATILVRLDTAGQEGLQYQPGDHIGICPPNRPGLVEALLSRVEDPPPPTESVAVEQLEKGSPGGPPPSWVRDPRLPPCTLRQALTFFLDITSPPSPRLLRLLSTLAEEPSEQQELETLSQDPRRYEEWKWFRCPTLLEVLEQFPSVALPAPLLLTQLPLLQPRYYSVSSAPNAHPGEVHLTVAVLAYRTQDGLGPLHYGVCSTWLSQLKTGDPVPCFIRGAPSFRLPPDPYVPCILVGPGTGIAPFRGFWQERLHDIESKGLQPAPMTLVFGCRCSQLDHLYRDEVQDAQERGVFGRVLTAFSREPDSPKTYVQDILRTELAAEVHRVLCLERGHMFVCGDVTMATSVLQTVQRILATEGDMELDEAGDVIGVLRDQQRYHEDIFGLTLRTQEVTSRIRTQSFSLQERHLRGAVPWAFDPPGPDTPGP

[4] = Selectivity ratio of km rat nNOS to km mouse iNOS by Michaelis-Menten equation analysis
[5] = Selectivity ratio of km for bovine eNOS to km for mouse iNOS by Michaelis-Menten equation analysis

Chain of Nitric oxide synthase 1 (Rattus norvegicus) (P29476 whole entry): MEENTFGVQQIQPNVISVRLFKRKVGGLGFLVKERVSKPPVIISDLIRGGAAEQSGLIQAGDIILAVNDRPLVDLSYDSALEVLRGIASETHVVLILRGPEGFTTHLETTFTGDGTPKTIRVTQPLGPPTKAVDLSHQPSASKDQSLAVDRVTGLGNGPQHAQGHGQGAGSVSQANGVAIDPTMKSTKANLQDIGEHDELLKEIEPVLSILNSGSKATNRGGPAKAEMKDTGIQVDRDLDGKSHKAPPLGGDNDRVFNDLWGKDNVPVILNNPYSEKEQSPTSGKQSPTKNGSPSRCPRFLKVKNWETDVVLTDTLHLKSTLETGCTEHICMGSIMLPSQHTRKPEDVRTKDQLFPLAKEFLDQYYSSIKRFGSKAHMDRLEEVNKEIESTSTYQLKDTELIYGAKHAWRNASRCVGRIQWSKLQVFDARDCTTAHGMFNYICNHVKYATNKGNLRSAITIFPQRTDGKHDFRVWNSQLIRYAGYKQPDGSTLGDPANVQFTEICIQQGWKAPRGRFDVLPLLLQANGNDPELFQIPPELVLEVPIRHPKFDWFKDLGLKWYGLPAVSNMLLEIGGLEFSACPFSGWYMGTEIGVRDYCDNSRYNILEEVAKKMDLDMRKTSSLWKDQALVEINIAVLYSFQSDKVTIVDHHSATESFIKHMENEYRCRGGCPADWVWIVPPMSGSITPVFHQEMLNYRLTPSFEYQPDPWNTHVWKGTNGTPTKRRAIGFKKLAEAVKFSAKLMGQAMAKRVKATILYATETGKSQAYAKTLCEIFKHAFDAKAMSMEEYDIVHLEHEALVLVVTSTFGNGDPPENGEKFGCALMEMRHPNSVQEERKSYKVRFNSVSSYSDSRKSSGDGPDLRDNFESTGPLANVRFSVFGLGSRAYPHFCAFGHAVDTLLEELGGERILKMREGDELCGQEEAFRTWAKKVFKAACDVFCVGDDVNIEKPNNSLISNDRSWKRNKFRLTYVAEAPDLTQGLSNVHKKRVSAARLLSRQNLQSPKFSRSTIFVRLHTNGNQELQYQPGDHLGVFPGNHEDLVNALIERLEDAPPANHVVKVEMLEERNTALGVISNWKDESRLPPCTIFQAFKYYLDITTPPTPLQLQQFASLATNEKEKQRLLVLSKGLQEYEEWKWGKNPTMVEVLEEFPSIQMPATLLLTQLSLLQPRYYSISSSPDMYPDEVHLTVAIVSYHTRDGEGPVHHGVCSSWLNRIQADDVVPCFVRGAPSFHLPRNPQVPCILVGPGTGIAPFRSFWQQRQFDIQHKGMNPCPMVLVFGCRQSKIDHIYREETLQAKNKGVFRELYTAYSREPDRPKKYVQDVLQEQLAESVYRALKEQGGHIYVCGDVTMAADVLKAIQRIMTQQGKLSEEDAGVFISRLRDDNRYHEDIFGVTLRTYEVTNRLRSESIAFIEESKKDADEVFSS

Row | Structure (SMILES) | inhibition [1] | inhibition [2] | inhibition [3] | Ratio [4] | Ratio [5]
1 | N=C(N)NC[C@H]1C[C@H]1[C@@H](N)C(=O)O | 30% | 14% | 27% |  | 
2 | N=C(N)NC[C@H]1C[C@@H]1[C@H](N)C(=O)O |  |  |  | 2.6 | 5.6
3 | N=C(N)NC[C@@H]1C[C@@H]1[C@H](N)C(=O)O | 30% | 22% | 16% |  | 
4 | N=C(N)NC[C@H]1C[C@@H]1[C@@H](N)C(=O)O | 5% | 19% | 23% |  | 
5 | N=C(N)NC[C@@H]1C[C@@H]1[C@@H](N)C(=O)O | 10% | 24% | 4% |  | 
6 | N=C(N)NC[C@@H]1C[C@H]1[C@@H](N)C(=O)O | 13% | 19% | 4% |  | 
7 | N=C(N)NCCC[C@H](N)C(=O)O |  |  |  | 3.5 | 8.6
8 | N=C(N)NC[C@@H]1C[C@H]1[C@H](N)C(=O)O | 16% | 26% | 45% |  | 
9 | N=C(N)NC[C@H]1C[C@H]1[C@H](N)C(=O)O |  |  |  | 2.3 | 3.6
